Measurements taken from ChEMBL document CHEMBL5108039, “Piperazine tethered bergenin heterocyclic hybrids: design, synthesis, anticancer activity, and molecular docking studies” (RSC Med Chem, 2022).
Calls of active or inactive are those of the source. The rule behind the calls is not given here.

Assays:
HCT-15 = assay: Cytotoxicity against human HCT-15 cells assessed as cell growth inhibition; type: functional, cell-based
In short: (§1)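 Compounds were dissolved in sterile DMSO as 10 mg ml−1 stocks and tested for in vitro growth inhibition of human cancer cell lines. Doxorubicin was the standard drug and DMSO (0.01%) the vehicle control. IC50 values are reported as means.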

CAL-27 [1] = assay: Cytotoxicity against human CAL-27 cells assessed as cell growth inhibition; type: functional, cell-based; in short: as §1
SCC-9 [2] = assay: Cytotoxicity against human SCC-9 cells assessed as cell growth inhibition; type: functional, cell-based; in short: as §1
A549 = assay: Cytotoxicity against human A549 cells assessed as cell growth inhibition; type: functional, cell-based
In short: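 Compounds were dissolved in sterile DMSO as 10 mg ml−1 stocks and tested in vitro for cytotoxicity in a cell-line panel, with DMSO (0.01%) as vehicle control and doxorubicin as standard. Mean IC50 values were reported, and the normal lung epithelial cells were tested up to 100 μM.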

MCF7 = assay: Cytotoxicity against human MCF7 cells assessed as cell growth inhibition; type: functional, cell-based; in short: as §1
CAL-27 [3] = assay: Cell cycle arrest in human CAL-27 cells assessed as accumulation at G0/G1 phase at 16 uM incubated for 24 hrs by flow cytometry (reference value: 77.6 %); type: functional
CAL-27 [4] = assay: Cell cycle arrest in human CAL-27 cells assessed as accumulation at S phase at 32 uM incubated for 24 hrs by flow cytometry (reference value: 3.6 %); type: functional
CAL-27 [5] = assay: Cell cycle arrest in human CAL-27 cells assessed as accumulation at G2/M phase at 16 uM incubated for 24 hrs by flow cytometry (reference value: 11.9 %); type: functional
CAL-27 [6] = assay: Cell cycle arrest in human CAL-27 cells assessed as accumulation at G2/M phase at 32 uM incubated for 24 hrs by flow cytometry (reference value: 11.9 %); type: functional
SCC-9 [7] = assay: Cell cycle arrest in human SCC-9 cells assessed as accumulation at G0/G1 phase at 16.2 uM incubated for 24 hrs by flow cytometry (reference value: 70.8 %); type: functional
SCC-9 [8] = assay: Cell cycle arrest in human SCC-9 cells assessed as accumulation at S phase at 16.2 uM incubated for 24 hrs by flow cytometry (reference value: 14.4 %); type: functional
SCC-9 [9] = assay: Cell cycle arrest in human SCC-9 cells assessed as accumulation at S phase at 32.4 uM incubated for 24 hrs by flow cytometry (reference value: 14.4 %); type: functional
CAL-27 [10] = assay: Induction of apoptosis in human CAL-27 cells assessed as live cells at 16 uM incubated for 24 hrs by Annexin V-FITC/PI staining based flow cytometric analysis (reference value: 99.8 %); type: functional
In short: (§2)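 CAL27 cells were treated with vehicle, doxorubicin or test compounds at 10–63 μM, and apoptosis was assessed by annexin V–FITC/PI staining with flow cytometry. Cells were scored as live, early apoptotic, late apoptotic or necrotic. The vehicle was DMSO (0.01%).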

CAL-27 [11] = assay: Induction of apoptosis in human CAL-27 cells assessed as early apoptotic cells at 16 uM incubated for 24 hrs by Annexin V-FITC/PI staining based flow cytometric analysis (reference value: 0.1 %); type: functional; in short: as §2
CAL-27 [12] = assay: Induction of apoptosis in human CAL-27 cells assessed as late apoptotic cells at 16 uM incubated for 24 hrs by Annexin V-FITC/PI staining based flow cytometric analysis (reference value: 0.1 %); type: functional; in short: as §2
CAL-27 [13] = assay: Induction of apoptosis in human CAL-27 cells assessed as necrotic cells at 16 uM incubated for 24 hrs by Annexin V-FITC/PI staining based flow cytometric analysis (reference value: 0.0 %); type: functional; in short: as §2
CAL-27 [14] = assay: Induction of apoptosis in human CAL-27 cells assessed as live cells at 32 uM incubated for 24 hrs by Annexin V-FITC/PI staining based flow cytometric analysis (reference value: 99.8 %); type: functional; in short: as §2
CAL-27 [15] = assay: Induction of apoptosis in human CAL-27 cells assessed as late apoptotic cells at 32 uM incubated for 24 hrs by Annexin V-FITC/PI staining based flow cytometric analysis (reference value: 0.1 %); type: functional; in short: as §2
SCC-9 [16] = assay: Induction of apoptosis in human SCC-9 cells assessed as live cells at 16.2 uM incubated for 24 hrs by Annexin V-FITC/PI staining based flow cytometric analysis (reference value: 95.7 %); type: functional
SCC-9 [17] = assay: Induction of apoptosis in human SCC-9 cells assessed as early apoptotic cells at 16.2 uM incubated for 24 hrs by Annexin V-FITC/PI staining based flow cytometric analysis (reference value: 2.8 %); type: functional
SCC-9 [18] = assay: Induction of apoptosis in human SCC-9 cells assessed as late apoptotic cells at 32.4 uM incubated for 24 hrs by Annexin V-FITC/PI staining based flow cytometric analysis (reference value: 1.4 %); type: functional
CAL-27 [19] = assay: Induction of apoptosis in human CAL-27 cells assessed as downregulation of vimentin gene expression at 16 uM by qRT-PCR analysis; type: functional, cell-based
In short: (§3)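 CAL27 cells were treated with test compounds at several concentrations. Relative expression of vimentin, E-cad, Nanog, Oct-4, Bax and BcL-2 was measured by qRT-PCR against vehicle-treated control cells.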

CAL-27 [20] = assay: Induction of apoptosis in human CAL-27 cells assessed as downregulation of Oct-4 gene expression at 16 uM by qRT-PCR analysis; type: functional, cell-based; in short: as §3
CAL-27 [21] = assay: Induction of apoptosis in human CAL-27 cells assessed as downregulation of Nanog gene expression at 16 uM by qRT-PCR analysis; type: functional, cell-based; in short: as §3
CAL-27 [22] = assay: Induction of apoptosis in human CAL-27 cells assessed as downregulation of Nanog gene expression at 32 uM by qRT-PCR analysis; type: functional, cell-based; in short: as §3
CAL-27 [23] = assay: Induction of apoptosis in human CAL-27 cells assessed as upregulation of Bax gene expression at 32 uM by qRT-PCR analysis; type: functional, cell-based
In short: (§4)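 CAL27 cells were treated with test agents at different concentrations. Relative mRNA levels of vimentin, E-cad, Nanog, Oct-4, Bax and Bcl-2 were then quantified by qRT-PCR as apoptosis, EMT and stemness markers.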

CAL-27 [24] = assay: Induction of apoptosis in human CAL-27 cells assessed as upregulation of E-cad gene expression at 16 uM by qRT-PCR analysis; type: functional, cell-based; in short: as §4
CAL-27 [25] = assay: Induction of apoptosis in human CAL-27 cells assessed as upregulation of E-cad gene expression at 32 uM by qRT-PCR analysis; type: functional, cell-based; in short: as §4
SCC-9 [26] = assay: Induction of apoptosis in human SCC-9 cells assessed as downregulation of Oct-4 gene expression at 32 uM by qRT-PCR analysis; type: functional, cell-based
SCC-9 [27] = assay: Induction of apoptosis in human SCC-9 cells assessed as downregulation of Nanog gene expression at 32 uM by qRT-PCR analysis; type: functional, cell-based
SCC-9 [28] = assay: Induction of apoptosis in human SCC-9 cells assessed as downregulation of BcL-2 gene expression at 16 uM by qRT-PCR analysis; type: functional, cell-based
SCC-9 [29] = assay: Induction of apoptosis in human SCC-9 cells assessed as downregulation of BcL-2 gene expression at 32 uM by qRT-PCR analysis; type: functional, cell-based
SCC-9 [30] = assay: Induction of apoptosis in human SCC-9 cells assessed as upregulation of E-cad gene expression at 16 uM by qRT-PCR analysis; type: functional, cell-based
SCC-9 [31] = assay: Induction of apoptosis in human SCC-9 cells assessed as upregulation of E-cad gene expression at 32 uM by qRT-PCR analysis; type: functional, cell-based

## COc1ccc(-c2csc(NC(=O)CN3CCN(Cc4c(O)c(OC)c(O)c5c4C(=O)OC4C5O[C@H](CO)[C@@H](O)[C@@H]4O)CC3)n2)cc1 (some centres undefined)
HCT-15
  IC50: 70.5 µM
CAL-27 [1]
  IC50: 16 µM
SCC-9 [2]
  IC50: 32.4 µM
A549
  IC50: > 100 µM
MCF7
  IC50: > 100 µM
CAL-27 [3]
  Activity: 85.5%
CAL-27 [4]
  Activity: 3.1%
CAL-27 [5]
  Activity: 12.3%
CAL-27 [6]
  Activity: 9.4%
SCC-9 [7]
  Activity: 71.4%
SCC-9 [8]
  Activity: 16%
SCC-9 [9]
  Activity: 12.4%
CAL-27 [10]
  Activity: 94.5%
CAL-27 [11]
  Activity: 2.7%
CAL-27 [12]
  Activity: 2%
CAL-27 [13]
  Activity: 0.9%
CAL-27 [14]
  Activity: 91%
CAL-27 [15]
  Activity: 4.3%
SCC-9 [16]
  Activity: 44.2%
SCC-9 [17]
  Activity: 6.2%
SCC-9 [18]
  Activity: 17.5%
CAL-27 [19]
  Activity: Active
CAL-27 [20]
  Activity: Active
CAL-27 [21]
  Activity: Active
CAL-27 [22]
  Activity: Active
CAL-27 [23]
  Activity: Active
CAL-27 [24]
  Activity: Active
CAL-27 [25]
  Activity: Active
SCC-9 [26]
  Activity: Active
SCC-9 [27]
  Activity: Active
SCC-9 [28]
  Activity: Active
SCC-9 [29]
  Activity: Active
SCC-9 [30]
  Activity: Active
SCC-9 [31]
  Activity: Active
